Data reported in ChEMBL document CHEMBL4406880, “Design, synthesis, and bioactivity of dihydropyrimidine derivatives as kinesin spindle protein inhibitors” (Bioorg Med Chem, 2019).

What was measured:
Assay type in all cases: functional
NCI-H226 = assay: Growth inhibition of human NCI-H226 cells assessed as growth percentage at 10 uM incubated for 48 hrs by sulforhodamine B assay relative to control; conditions: NCI-H226, 48 h, read-out: Activity
In short: (§1)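 NCI-60 one-dose screen. Cells in RPMI 1640 with 5% FBS and 2 mM L-glutamine, seeded at 5,000–40,000 cells/well according to doubling time, and preincubated overnight at 37 °C, 5% CO2. A time-zero plate was TCA-fixed at drug addition. Compound from DMSO stock, final 10 µM, 48 h; DMSO vehicle controls. Fixation with TCA, 10% final (16% for suspension cells). SRB stain, Tris solubilization, A515. Result given as % growth versus untreated cells.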

T47D = assay: Growth inhibition of human T47D cells assessed as growth percentage at 10 uM incubated for 48 hrs by sulforhodamine B assay relative to control; conditions: read-out: Activity
In short: (§2)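 NCI-60 single-dose screen. Cells were grown in RPMI 1640 with 5% FBS and 2 mM L-glutamine and plated at 5,000–40,000 cells/well. After an overnight preincubation at 37 °C in 5% CO2, compound was added at a final 10 µM from a DMSO stock, with DMSO/PBS controls. After 48 h, cells were TCA-fixed and stained with 0.4% SRB, and absorbance was read at 515 nm. Growth is given as a percentage of untreated control.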

MCF7 = assay: Growth inhibition of human MCF7 cells assessed as growth percentage at 10 uM incubated for 48 hrs by sulforhodamine B assay relative to control; conditions: MCF7, 48 h, read-out: Activity; in short: as §1
EKVX = assay: Growth inhibition of human EKVX cells assessed as growth percentage at 10 uM incubated for 48 hrs by sulforhodamine B assay relative to control; conditions: read-out: Activity
In short: (§3)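 NCI-60 one-dose screen: cells in RPMI 1640 with 5% FBS and 2 mM L-glutamine, plated at 5,000–40,000 cells/well and preincubated 24 h at 37 °C, 5% CO2. Compound is added from a DMSO stock to a final 10 µM and incubated 48 h. Cells are TCA-fixed and stained with sulforhodamine B, read at 515 nm. Output is % growth versus untreated control, with a time-zero plate.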

786-0 = assay: Growth inhibition of human 786-0 cells assessed as growth percentage at 10 uM incubated for 48 hrs by sulforhodamine B assay relative to control; conditions: 786-0, 48 h, read-out: Activity; in short: as §3
K562 = assay: Growth inhibition of human K562 cells assessed as growth percentage at 10 uM incubated for 48 hrs by sulforhodamine B assay relative to control; conditions: K562, 48 h, read-out: Activity; in short: as §1
MDA-MB-468 = assay: Growth inhibition of human MDA-MB-468 cells assessed as growth percentage at 10 uM incubated for 48 hrs by sulforhodamine B assay relative to control; conditions: MDA-MB-468, 48 h, read-out: Activity; in short: as §1
TK-10 = assay: Growth inhibition of human TK10 cells assessed as growth percentage at 10 uM incubated for 48 hrs by sulforhodamine B assay relative to control; conditions: TK-10, 48 h, read-out: Activity; in short: as §2
RXF 393 = assay: Growth inhibition of human RXF393 cells assessed as growth percentage at 10 uM incubated for 48 hrs by sulforhodamine B assay relative to control; conditions: RXF 393, 48 h, read-out: Activity; in short: as §2
MDA-MB-435 = assay: Growth inhibition of human MDA-MB-435 cells assessed as growth percentage at 10 uM incubated for 48 hrs by sulforhodamine B assay relative to control; conditions: MDA-MB-435, 48 h, read-out: Activity; in short: as §1
M14 = assay: Growth inhibition of human M14 cells assessed as growth percentage at 10 uM incubated for 48 hrs by sulforhodamine B assay relative to control; conditions: M14, 48 h, read-out: Activity; in short: as §1
CAKI-1 = assay: Growth inhibition of human Caki1 cells assessed as growth percentage at 10 uM incubated for 48 hrs by sulforhodamine B assay relative to control; conditions: CAKI-1, 48 h, read-out: Activity; in short: as §3
HOP-92 = assay: Growth inhibition of human HOP92 cells assessed as growth percentage at 10 uM incubated for 48 hrs by sulforhodamine B assay relative to control; conditions: HOP-92, 48 h, read-out: Activity; in short: as §1
UO-31 = assay: Growth inhibition of human UO31 cells assessed as growth percentage at 10 uM incubated for 48 hrs by sulforhodamine B assay relative to control; conditions: UO-31, 48 h, read-out: Activity; in short: as §2
NCI/ADR-RES = assay: Growth inhibition of human NCI/ADR-RES cells assessed as growth percentage at 10 uM incubated for 48 hrs by sulforhodamine B assay relative to control; conditions: read-out: Activity; in short: as §1
IGROV-1 = assay: Growth inhibition of human IGROV1 cells assessed as growth percentage at 10 uM incubated for 48 hrs by sulforhodamine B assay relative to control; conditions: IGROV-1, 48 h, read-out: Activity; in short: as §1
SF-268 = assay: Growth inhibition of human SF268 cells assessed as growth percentage at 10 uM incubated for 48 hrs by sulforhodamine B assay relative to control; conditions: SF-268, 48 h, read-out: Activity; in short: as §2
KM12 = assay: Growth inhibition of human KM12 cells assessed as growth percentage at 10 uM incubated for 48 hrs by sulforhodamine B assay relative to control; conditions: KM12, 48 h, read-out: Activity; in short: as §1
Malme-3M = assay: Growth inhibition of human MALME-3M cells assessed as growth percentage at 10 uM incubated for 48 hrs by sulforhodamine B assay relative to control; conditions: read-out: Activity; in short: as §1
HCC 2998 = assay: Growth inhibition of human HCC2998 cells assessed as growth percentage at 10 uM incubated for 48 hrs by sulforhodamine B assay relative to control; conditions: HCC 2998, 48 h, read-out: Activity; in short: as §3
OVCAR-5 = assay: Growth inhibition of human OVCAR5 cells assessed as growth percentage at 10 uM incubated for 48 hrs by sulforhodamine B assay relative to control; conditions: OVCAR-5, 48 h, read-out: Activity; in short: as §2
A549 = assay: Growth inhibition of human A549/ATCC cells assessed as growth percentage at 10 uM incubated for 48 hrs by sulforhodamine B assay relative to control; conditions: A549, 48 h, read-out: Activity; in short: as §3
SNB-75 = assay: Growth inhibition of human SNB75 cells assessed as growth percentage at 10 uM incubated for 48 hrs by sulforhodamine B assay relative to control; conditions: SNB-75, 48 h, read-out: Activity; in short: as §2
NCI-H23 = assay: Growth inhibition of human NCI-H23 cells assessed as growth percentage at 10 uM incubated for 48 hrs by sulforhodamine B assay relative to control; conditions: NCI-H23, 48 h, read-out: Activity; in short: as §1
HCT-15 = assay: Growth inhibition of human HCT15 cells assessed as growth percentage at 10 uM incubated for 48 hrs by sulforhodamine B assay relative to control; conditions: HCT-15, 48 h, read-out: Activity; in short: as §3
SF-539 = assay: Growth inhibition of human SF539 cells assessed as growth percentage at 10 uM incubated for 48 hrs by sulforhodamine B assay relative to control; conditions: SF-539, 48 h, read-out: Activity; in short: as §2

| Structure (SMILES) | growth at 10 µM (NCI-H226) [%] | growth at 10 µM (T47D) [%] | growth at 10 µM (MCF7) [%] | growth at 10 µM (EKVX) [%] | growth at 10 µM (786-0) [%] | growth at 10 µM (K562) [%] | growth at 10 µM (MDA-MB-468) [%] | growth at 10 µM (TK-10) [%] | growth at 10 µM (RXF 393) [%] | growth at 10 µM (MDA-MB-435) [%] | growth at 10 µM (M14) [%] | growth at 10 µM (CAKI-1) [%] | growth at 10 µM (HOP-92) [%] | growth at 10 µM (UO-31) [%] | growth at 10 µM (NCI/ADR-RES) [%] | growth at 10 µM (IGROV-1) [%] | growth at 10 µM (SF-268) [%] | growth at 10 µM (KM12) [%] | growth at 10 µM (Malme-3M) [%] | growth at 10 µM (HCC 2998) [%] | also measured |
| --- | --- | --- | --- | --- | --- | --- | --- | --- | --- | --- | --- | --- | --- | --- | --- | --- | --- | --- | --- | --- | --- |
| COCCOC(=O)C1=C(C)NC(=S)N(C(C)=O)C1c1ccc2c(c1)OCO2 (racemic) | 96.6 | 86.9 | 102 | 94.1 | 108 | 94.3 | 105 | 102 | 111 | 103 | 96.1 | 97.4 | 85.4 | 82 | 99.8 | 106 | 98.4 | 95.9 | 88.6 | 113 | growth at 10 µM (OVCAR-5): 102%; growth at 10 µM (A549): 99.2%; growth at 10 µM (SNB-75): 83%; growth at 10 µM (NCI-H23): 99.1%; growth at 10 µM (HCT-15): 103%; growth at 10 µM (SF-539): 97.6% |
| CC1=C(C(=O)OCC(C)C)C(c2ccc3c(c2)OCO3)NC(=O)N1 (racemic) | 93.1 | 97.5 | 101 | 95.5 | 104 | 113 | 100 | 99.4 | 101 | 109 | 105 | 96.3 | 102 | 84.8 | 106 | 94.8 | 101 | 104 | 99.8 | 108 | growth at 10 µM (OVCAR-5): 104%; growth at 10 µM (A549): 109%; growth at 10 µM (SNB-75): 100%; growth at 10 µM (NCI-H23): 102%; growth at 10 µM (HCT-15): 101%; growth at 10 µM (SF-539): 104% |
| O=C1NC2=C(C(=O)c3ccccc32)C(c2ccc3c(c2)OCO3)N1 (racemic) | 102 | 95 | 96.5 | 97.4 | 106 | 104 | 114 | 96.1 | 98.8 | 105 | 110 | 90.9 | 99 | 85.4 | 109 | 104 | 97.4 | 111 | 106 | 107 | growth at 10 µM (OVCAR-5): 105%; growth at 10 µM (A549): 106%; growth at 10 µM (SNB-75): 78.5%; growth at 10 µM (NCI-H23): 104%; growth at 10 µM (HCT-15): 105%; growth at 10 µM (SF-539): 94.7% |
